What was measured:
[1] = AUC (0 to infinity) in Sprague-Dawley rat at 5 mg/kg, iv measured up to 72 hrs by LC/MS analysis; type: ADME, organism-based; set-up: dose 5 mg/kg, time infinity, route intravenous; conditions: in vivo
Procedure, shortened: (§1)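 Male Sprague-Dawley rats, 4–6 weeks old, acclimatised 1 week, were dosed iv at 5 mg/kg or by oral gavage at 25 mg/kg. Vehicle was 2% DMSO, 4% EtOH, 4% castor oil, 90% H2O. Blood was drawn by orbital sinus puncture from 2 min to 72 h into heparinized tubes. Plasma was assayed by LC/MS with propranolol as internal standard. Three animals per group.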

RAW264.7 [2] = test: Downregulation of ARG1 mRNA expression in mouse RAW264.7 cells after 48 hrs by qRT-PCR analysis relative to DMSO; type: functional, cell-based
Procedure, shortened: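 RAW264.7 macrophages were treated 48 h with compound at 0.08, 0.4 or 2.0 μM, or DMSO vehicle. Total RNA was extracted with TRIzol and transcripts were quantified by qRT-PCR using gene-specific primers. Run three times, each in triplicate.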

[3] = molecular target: Platelet-derived growth factor receptor beta (Homo sapiens, UniProt P09619); test: Inhibition of recombinant human PDGFRbeta expressed in baculovirus using poly (4:1 Glu, Tyr) peptide as substrate after 1 hr by ADP-Glo assay
RAW264.7 [4] = test: Antimigratory activity against mouse RAW264.7 cells assessed as inhibition of human LNCaP-MDV-CM mediated macrophage migration at 5 uM after 24 hrs by crystal violet staining based transwell assay relative to control; type: functional; conditions: RAW264.7, 24 h
Procedure, shortened: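 RAW264.7 cells, (2−4) × 10^5, were placed serum-free in the upper insert of a transwell. The lower chamber held conditioned medium from LNCaP cells grown 48 h in 10% FBS RPMI 1640 with 10 μM MDV3100 or DMSO. Compound at 0.625–5.0 μM was added to the top chamber for 24 h at 37 °C. Migrated cells were fixed in methanol, stained with 0.25% crystal violet and counted in six random fields at 200×. Three independent experiments.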

[5] = molecular target: Tyrosine-protein kinase ABL1 (Homo sapiens) (UniProt P00519); test: Inhibition of human ABL1 (S229 to K512 residues) expressed in mammalian expression system at 100 nM by KINOMEscan assay relative to control
[6] = molecular target: T1, Macrophage colony-stimulating factor 1 receptor (Mus musculus) (UniProt P09581); test: Inhibition of CSF1R phosphorylation in mouse RAW264.7 cells at 80 nM preincubated for 6 hrs followed by CSF1 stimulation for 20 mins by Western blot analysis relative to control; type: cell-based
T1 sequence (whole entry): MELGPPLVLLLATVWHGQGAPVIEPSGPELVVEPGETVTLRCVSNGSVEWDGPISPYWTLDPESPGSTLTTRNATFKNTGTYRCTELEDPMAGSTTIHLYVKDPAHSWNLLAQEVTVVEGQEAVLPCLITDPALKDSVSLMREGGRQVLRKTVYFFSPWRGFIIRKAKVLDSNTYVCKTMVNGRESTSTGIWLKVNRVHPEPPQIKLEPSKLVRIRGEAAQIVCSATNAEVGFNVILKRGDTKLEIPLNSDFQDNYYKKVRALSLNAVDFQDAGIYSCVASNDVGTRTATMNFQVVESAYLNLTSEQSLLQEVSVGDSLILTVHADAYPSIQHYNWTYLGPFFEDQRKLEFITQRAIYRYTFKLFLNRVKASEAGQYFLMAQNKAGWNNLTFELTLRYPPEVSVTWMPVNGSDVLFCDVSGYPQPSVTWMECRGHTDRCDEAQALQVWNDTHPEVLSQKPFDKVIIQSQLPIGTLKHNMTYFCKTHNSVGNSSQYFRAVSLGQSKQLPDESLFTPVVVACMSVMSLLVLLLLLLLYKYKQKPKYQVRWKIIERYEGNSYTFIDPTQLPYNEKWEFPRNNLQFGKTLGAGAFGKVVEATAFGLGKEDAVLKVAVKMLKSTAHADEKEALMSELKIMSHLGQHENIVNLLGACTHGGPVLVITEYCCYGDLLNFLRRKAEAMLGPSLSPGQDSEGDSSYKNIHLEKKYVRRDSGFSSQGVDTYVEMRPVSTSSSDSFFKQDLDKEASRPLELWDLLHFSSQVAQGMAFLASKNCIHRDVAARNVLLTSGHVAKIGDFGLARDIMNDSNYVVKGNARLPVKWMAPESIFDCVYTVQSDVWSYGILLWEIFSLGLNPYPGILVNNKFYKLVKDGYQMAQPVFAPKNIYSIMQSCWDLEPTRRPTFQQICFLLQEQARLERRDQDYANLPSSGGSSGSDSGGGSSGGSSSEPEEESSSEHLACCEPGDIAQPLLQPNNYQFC
Procedure, shortened: (§2)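 RAW264.7 cells were seeded, incubated overnight and treated 6 h with graded compound concentrations, then stimulated 20 min with CSF-1 (50 ng/mL). Lysates were run on 8−12% SDS-PAGE and immunoblotted for p-CSF1R (Tyr723), CSF1R, p-AKT, AKT and GAPDH. Bands were quantified and normalized to GAPDH. Mean ± SEM of at least three experiments.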

RAW264.7 [7] = test: Inhibition of protumorigenic potential of mouse RAW264.7 cells assessed as abrogation of human LNCAP cell growth enhancement of macrophages at 2 uM co-cultured for 48 hrs by CCK8 assay relative to control; type: functional; conditions: RAW264.7, 48 h
Procedure, shortened: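 LNCaP cells, (2−4) × 10^5, were seeded in the lower transwell chamber. After 2 h, (1−2) × 10^6 RAW264.7 cells were added in a 0.4 μm insert. Compound at 0.016–2.0 μM was added to the top chamber and cells were cocultured 48 h at 37 °C. LNCaP cells were then imaged and counted by CCK8. Run three times, each in triplicate.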

[8] = molecular target: Tyrosine-protein kinase Lyn (Homo sapiens) (UniProt P07948); test: Inhibition of recombinant human LYN-B expressed in bacterial expression system at 100 nM by KINOMEscan assay relative to control
[9] = molecular target: T1, Macrophage colony-stimulating factor 1 receptor (Mus musculus); test: Inhibition of CSF1R in mouse RAW264.7 cells assessed as suppression of AKT phosphorylation preincubated for 6 hrs followed by CSF1 stimulation for 20 mins by Western blot analysis; type: cell-based; procedure, shortened: as §2
[10] = molecular target: Ephrin type-A receptor 8 (Homo sapiens) (UniProt P29322); test: Inhibition of recombinant human EPHA8 (Q608 to C920 residues) expressed in bacterial expression system at 100 nM by KINOMEscan assay relative to control
Rattus norvegicus [11] = test: AUC (0 to infinity) in Sprague-Dawley rat at 25 mg/kg administered via oral gavage measured up to 72 hrs by LC/MS analysis; type: ADME, organism-based; set-up: dose 25 mg/kg, route oral, time infinity; conditions: in vivo; procedure, shortened: as §1
[12] = molecular target: Vascular endothelial growth factor receptor 2 (Homo sapiens) (UniProt P35968); test: Inhibition of human KDR (R787 to P1253 residues) expressed in mammalian expression system at 100 nM by KINOMEscan assay relative to control
[13] = molecular target: Tyrosine-protein kinase Lyn (Homo sapiens) (UniProt P07948); test: Inhibition of recombinant human LYN-A expressed in bacterial expression system at 100 nM by KINOMEscan assay relative to control
Rattus norvegicus [14] = test: Apparent clearance in Sprague-Dawley rat at 25 mg/kg administered via oral gavage measured up to 72 hrs by LC/MS analysis; type: ADME, organism-based; conditions: in vivo, iv, 5 mg/kg, in the assay text read “5 mg/kg administered intravenously” for “25 mg/kg administered via oral gavage”; procedure, shortened: as §1

Chain of Tyrosine-protein kinase Lyn (Homo sapiens) (P07948 2-512 limits assumed): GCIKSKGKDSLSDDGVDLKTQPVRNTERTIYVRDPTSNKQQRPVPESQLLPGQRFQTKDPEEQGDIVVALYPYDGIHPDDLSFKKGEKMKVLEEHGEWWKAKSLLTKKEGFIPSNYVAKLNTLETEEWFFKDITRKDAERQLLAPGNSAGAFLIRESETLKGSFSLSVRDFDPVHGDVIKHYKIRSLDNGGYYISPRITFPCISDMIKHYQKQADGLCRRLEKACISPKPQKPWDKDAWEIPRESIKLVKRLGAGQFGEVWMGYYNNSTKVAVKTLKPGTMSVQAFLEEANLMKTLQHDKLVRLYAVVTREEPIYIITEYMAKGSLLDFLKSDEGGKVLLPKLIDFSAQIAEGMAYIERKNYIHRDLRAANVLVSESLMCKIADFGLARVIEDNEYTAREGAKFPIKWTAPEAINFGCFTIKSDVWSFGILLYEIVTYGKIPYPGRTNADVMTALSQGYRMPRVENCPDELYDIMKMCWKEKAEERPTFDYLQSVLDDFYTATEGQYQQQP
Chain of Tyrosine-protein kinase ABL1 (Homo sapiens) (P00519 whole entry, the tested form may be a part): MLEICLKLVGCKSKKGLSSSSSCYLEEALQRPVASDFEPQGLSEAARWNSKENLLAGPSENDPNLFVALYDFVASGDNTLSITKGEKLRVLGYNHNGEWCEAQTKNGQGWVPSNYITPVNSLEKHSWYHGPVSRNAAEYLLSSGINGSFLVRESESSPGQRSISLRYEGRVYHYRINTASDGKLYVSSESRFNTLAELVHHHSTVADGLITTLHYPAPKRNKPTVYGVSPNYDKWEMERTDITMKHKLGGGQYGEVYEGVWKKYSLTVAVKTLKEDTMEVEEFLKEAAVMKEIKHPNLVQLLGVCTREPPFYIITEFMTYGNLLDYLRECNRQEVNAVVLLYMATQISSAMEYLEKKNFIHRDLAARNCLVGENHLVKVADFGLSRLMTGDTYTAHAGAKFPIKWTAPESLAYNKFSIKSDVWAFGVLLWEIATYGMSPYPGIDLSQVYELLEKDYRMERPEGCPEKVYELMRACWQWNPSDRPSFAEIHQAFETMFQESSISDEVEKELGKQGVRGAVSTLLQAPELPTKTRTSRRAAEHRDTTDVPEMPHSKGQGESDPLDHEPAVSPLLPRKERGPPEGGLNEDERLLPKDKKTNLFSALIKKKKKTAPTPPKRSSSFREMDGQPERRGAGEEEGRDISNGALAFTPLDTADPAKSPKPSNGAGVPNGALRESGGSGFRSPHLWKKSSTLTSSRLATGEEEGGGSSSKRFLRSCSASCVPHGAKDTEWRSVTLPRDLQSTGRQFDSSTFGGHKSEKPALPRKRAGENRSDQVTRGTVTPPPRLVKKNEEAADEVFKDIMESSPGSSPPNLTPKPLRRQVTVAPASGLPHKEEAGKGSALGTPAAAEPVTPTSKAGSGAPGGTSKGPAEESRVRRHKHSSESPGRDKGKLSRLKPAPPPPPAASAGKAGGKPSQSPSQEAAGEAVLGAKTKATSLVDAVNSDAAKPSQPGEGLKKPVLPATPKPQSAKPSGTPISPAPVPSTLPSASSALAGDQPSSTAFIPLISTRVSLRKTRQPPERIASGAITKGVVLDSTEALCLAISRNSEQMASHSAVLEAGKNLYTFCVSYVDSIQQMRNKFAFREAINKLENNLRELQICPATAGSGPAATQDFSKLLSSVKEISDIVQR
Chain of Vascular endothelial growth factor receptor 2 (Homo sapiens) (P35968 whole entry, the tested form may be a part): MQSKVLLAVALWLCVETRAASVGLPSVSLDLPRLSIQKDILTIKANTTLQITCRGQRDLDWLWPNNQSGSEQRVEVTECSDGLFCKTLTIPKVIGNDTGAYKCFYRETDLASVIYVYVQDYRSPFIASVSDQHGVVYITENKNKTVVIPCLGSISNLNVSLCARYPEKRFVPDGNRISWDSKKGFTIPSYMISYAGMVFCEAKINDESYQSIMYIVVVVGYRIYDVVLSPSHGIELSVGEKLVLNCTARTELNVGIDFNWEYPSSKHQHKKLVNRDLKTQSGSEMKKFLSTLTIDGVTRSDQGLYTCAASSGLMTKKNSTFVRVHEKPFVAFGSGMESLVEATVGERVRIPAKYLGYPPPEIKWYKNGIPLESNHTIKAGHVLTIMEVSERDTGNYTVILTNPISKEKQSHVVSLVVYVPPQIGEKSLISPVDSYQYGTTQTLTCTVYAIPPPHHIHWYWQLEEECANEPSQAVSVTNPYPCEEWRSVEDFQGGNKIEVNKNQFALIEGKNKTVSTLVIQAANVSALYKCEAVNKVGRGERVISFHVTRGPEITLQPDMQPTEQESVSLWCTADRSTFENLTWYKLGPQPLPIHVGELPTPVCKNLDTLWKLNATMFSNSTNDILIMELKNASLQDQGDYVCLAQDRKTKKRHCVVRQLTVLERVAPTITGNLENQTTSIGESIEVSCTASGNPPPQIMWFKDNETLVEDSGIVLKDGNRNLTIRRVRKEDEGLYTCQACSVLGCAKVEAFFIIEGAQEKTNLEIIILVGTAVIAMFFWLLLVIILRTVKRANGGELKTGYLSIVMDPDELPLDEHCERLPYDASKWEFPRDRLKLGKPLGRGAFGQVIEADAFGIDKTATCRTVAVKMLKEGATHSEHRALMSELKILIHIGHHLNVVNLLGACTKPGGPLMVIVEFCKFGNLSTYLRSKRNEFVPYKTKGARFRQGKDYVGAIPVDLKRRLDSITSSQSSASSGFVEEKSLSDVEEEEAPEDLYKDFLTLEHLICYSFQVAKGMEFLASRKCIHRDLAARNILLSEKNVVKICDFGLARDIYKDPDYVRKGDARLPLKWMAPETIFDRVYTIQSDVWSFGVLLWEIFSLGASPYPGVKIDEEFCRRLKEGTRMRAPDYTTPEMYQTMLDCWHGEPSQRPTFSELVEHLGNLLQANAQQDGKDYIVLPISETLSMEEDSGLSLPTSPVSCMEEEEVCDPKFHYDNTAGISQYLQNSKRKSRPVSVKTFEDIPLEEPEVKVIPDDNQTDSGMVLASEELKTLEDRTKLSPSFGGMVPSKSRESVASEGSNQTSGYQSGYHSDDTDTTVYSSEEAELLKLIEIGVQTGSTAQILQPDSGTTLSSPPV
Chain of Ephrin type-A receptor 8 (Homo sapiens) (P29322 whole entry, the tested form may be a part): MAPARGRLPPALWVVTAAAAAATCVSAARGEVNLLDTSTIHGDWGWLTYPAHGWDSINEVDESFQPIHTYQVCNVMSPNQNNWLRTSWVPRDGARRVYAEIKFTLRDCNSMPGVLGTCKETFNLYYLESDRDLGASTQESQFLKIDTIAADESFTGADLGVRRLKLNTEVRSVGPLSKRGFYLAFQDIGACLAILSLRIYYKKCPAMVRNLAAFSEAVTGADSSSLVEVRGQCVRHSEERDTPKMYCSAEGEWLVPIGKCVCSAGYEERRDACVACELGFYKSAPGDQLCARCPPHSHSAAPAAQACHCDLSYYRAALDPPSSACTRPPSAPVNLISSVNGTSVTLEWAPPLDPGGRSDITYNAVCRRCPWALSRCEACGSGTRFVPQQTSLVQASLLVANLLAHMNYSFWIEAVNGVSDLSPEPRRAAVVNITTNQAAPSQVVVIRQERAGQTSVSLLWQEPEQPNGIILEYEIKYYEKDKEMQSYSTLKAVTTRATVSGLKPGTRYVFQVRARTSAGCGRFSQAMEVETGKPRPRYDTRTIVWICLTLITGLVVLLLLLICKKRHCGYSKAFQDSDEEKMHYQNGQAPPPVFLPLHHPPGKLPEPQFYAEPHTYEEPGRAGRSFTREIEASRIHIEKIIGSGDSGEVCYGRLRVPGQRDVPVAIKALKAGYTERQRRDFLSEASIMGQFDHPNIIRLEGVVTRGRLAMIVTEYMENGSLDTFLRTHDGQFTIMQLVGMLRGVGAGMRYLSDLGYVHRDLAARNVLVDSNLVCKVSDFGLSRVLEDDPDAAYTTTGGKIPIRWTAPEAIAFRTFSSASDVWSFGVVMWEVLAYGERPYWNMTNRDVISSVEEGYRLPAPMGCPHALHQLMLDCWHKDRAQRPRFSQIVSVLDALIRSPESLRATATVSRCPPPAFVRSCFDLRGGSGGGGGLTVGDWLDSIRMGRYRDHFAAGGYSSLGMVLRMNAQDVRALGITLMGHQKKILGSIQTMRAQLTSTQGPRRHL
Chain of Platelet-derived growth factor receptor beta (P09619 whole entry): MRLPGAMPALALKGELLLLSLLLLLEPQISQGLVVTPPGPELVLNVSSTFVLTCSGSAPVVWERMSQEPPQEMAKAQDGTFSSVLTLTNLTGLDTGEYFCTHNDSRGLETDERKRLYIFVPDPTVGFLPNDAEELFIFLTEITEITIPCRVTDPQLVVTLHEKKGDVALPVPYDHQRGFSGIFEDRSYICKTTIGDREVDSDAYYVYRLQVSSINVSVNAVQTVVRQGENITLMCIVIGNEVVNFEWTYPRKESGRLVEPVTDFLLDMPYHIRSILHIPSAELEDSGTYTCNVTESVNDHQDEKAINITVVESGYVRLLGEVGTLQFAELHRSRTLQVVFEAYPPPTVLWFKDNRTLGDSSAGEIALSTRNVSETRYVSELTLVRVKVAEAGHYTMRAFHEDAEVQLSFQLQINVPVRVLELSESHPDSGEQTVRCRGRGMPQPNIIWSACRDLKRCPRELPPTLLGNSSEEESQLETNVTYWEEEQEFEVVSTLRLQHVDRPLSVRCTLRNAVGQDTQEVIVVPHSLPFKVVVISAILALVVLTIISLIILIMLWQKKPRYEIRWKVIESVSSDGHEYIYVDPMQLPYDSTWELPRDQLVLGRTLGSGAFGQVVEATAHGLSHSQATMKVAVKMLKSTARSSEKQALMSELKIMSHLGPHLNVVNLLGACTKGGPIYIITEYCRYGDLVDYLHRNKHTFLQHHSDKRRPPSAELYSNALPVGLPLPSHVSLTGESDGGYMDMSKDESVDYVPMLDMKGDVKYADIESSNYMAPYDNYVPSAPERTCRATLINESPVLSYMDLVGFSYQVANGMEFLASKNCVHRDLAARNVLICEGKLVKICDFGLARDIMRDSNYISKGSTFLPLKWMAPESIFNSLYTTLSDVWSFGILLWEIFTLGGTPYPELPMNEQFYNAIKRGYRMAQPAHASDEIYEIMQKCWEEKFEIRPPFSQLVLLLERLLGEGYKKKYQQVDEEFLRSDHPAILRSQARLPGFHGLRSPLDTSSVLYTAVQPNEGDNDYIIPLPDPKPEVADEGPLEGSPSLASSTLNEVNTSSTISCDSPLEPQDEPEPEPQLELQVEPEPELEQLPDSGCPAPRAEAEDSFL

AUC(0-inf) [1]: 2910 ng·h/mL
IC50 [3]: 106 nM
inhibition [5]: > 90%
inhibition [6]: 50%
inhibition [8]: > 90%
inhibition [9]: Dose-dependent effect
inhibition [10]: > 90%
AUC (Rattus norvegicus [11]): 6462 ng·h/mL
inhibition [12]: > 90%
inhibition [13]: > 90%
CL(app) (Rattus norvegicus [14]): 28.8 mL/min/kg
Structure (SMILES): CCC(=O)N1CC[C@H](N2C(=O)N(c3cc(OC)ccc3Cl)Cc3cnc(Nc4ccc(N5CCN(C6COC6)CC5)c(C)c4)nc32)C1
Activity (RAW264.7 [2]): Dose-dependent effect
inhibition at 5 µM (RAW264.7 [4]): 90.7%
inhibition at 2 µM (RAW264.7 [7]): 94.6%
